# High-throughput results: PubChem, Johns Hopkins Ion Channel Center
# A selection: hits, their analogues and other compounds. The true share with any hit is near 3.7%.
# Kir21 inh = Kir2.1 (mouse) channel inhibition | B-score at 10 µM | HEK293-Kir2.1, FluxOR thallium flux fluorescence; active compounds read low | P35561 | 310,000 tested, 0.85% active | AID 1672;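 active = fluorescence ratio B-score at or below minus 3 SD of library scores, with starting-brightness B-score within 2 SD, cut at about -4.2 in these data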;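 note: channel flux triggered by added potassium and thallium sulfate stimulus; B-score of peak minus minimum fluorescence over baseline after thallium stimulus; more negative B-score means stronger Kir2.1 block with less thallium influx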
# KCNK9 block = blocks the human KCNK9 two-pore domain potassium channel. 310,000 tested, 1.2% active. HEK293 KCNK9, FluxOR thallium flux fluorescence; active compounds read low. Q9NPC2. B-score at 10 µM. AID 488922;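 active = ratio B-score over 3 SD below the library mean, with starting fluorescence within 5 SD of its mean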;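 note: negative B-score means less thallium flux so channel inhibition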
# KCNQ1 pot = potentiates or activates the human KCNQ1 potassium channel. P51787. CHO-K1 KCNQ1, thallium flux FluxOR fluorescence; active compounds read high. B-score at 10 µM. 310,000 tested, 0.35% active;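 active = fluorescence ratio B-score, a plate-corrected score, at least three library SD, with initial intensity B-score within 5 SD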
#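 Doses: Single concentration per compound, DMSO matched to controls | Test system: KCNQ1-transfected CHO-K1 cells | Timing: 90 min dye loading and 20 min compound exposure, both at room temperature | Measured by: Kinetic FluxOR thallium fluorescence, 10-s 1-Hz baseline, 110-s post-stimulus read | Medium: Assay buffer with matched DMSO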
# KCNK3 inh = human KCNK3 channel inhibition, primary screen | O14649 | CHO-KCNK3 thallium flux, FluxOR fluorescence; active compounds read low | B-score at 10 µM | 340,000 tested, 0.84% active | AID 602410;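 active = B-score under library mean minus 4 SD, starting fluorescence ratio at most library mean plus 5 SD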;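 note: more negative B-score means stronger inhibition of thallium flux through KCNK3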
# KCNQ1 block = blocks the human KCNQ1 potassium channel | P51787 | CHO-K1 KCNQ1, FluxOR thallium flux fluorescence; active compounds read high | B-score at 10 µM | 310,000 tested, 1.3% active | AID 2642;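 active = compounds whose thallium flux B-score, printed positive for inhibition, exceeds three library SD while starting fluorescence stays within three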;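 note: channel opened by potassium depolarization with thallium stimulus after 20 min compound exposure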
# hERG protect = hERG (human) protection from proarrhythmic block; activation (rescue from dofetilide block), less the hit threshold, % at 10 µM; AID 1511; Q12809; 310,000 tested, 0.51% active; CHO-hERG, FluxOR thallium flux, dofetilide IC70 present;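 active = activation above the mean of controls blocked by dofetilide plus 5 SD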;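 note: thallium influx through hERG after potassium depolarization seen as dye fluorescence rise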
# Numbers stand for hits; i = inactive; nt = not tested or not shown.
SMILES,Kir21 inh,KCNK9 block,KCNQ1 pot,KCNK3 inh,KCNQ1 block,hERG protect
CCC1(O)CC(C(=O)OC)=NN1C(=O)c1ccccc1 (centres undefined),i,i,i,i,i,i
S=C(NC1CC1)N1CCN(C(=S)NC2CC2)CC1,i,i,i,i,i,i
COCCn1c(=S)[nH]c2sc3c(c2c1=O)CCCC3,i,i,30,i,i,17
CN(CC(=O)NCCc1ccccc1)CC(=O)Nc1cccc(F)c1,nt,nt,nt,i,nt,nt
CCc1ccccc1Nc1nc(N)nc(COC(=O)CCNS(=O)(=O)c2ccccc2)n1,i,-8.1,i,i,i,i
CC[C@@]1(C(=O)OC)N[C@H](CN(C)C(=O)Nc2ccc(Cl)cc2)[C@@H]2C(=O)N(Cc3ccccc3)C(=O)[C@@H]21,nt,nt,nt,i,nt,nt
CCC(C(=O)NCCCN1CCN(CCCNC(=O)C(CC)c2ccccc2)CC1)c1ccccc1 (centres undefined),i,i,i,i,i,4.9
O=C(Oc1ccc(-c2ccccc2)cc1)c1ccco1,nt,nt,nt,i,nt,nt
CCCCCCCCN1[C@@H](CC(=O)OC)c2cc(F)ccc2S1(=O)=O,i,i,i,i,i,i
CN(CC(=O)NCc1cccs1)CC(=O)Nc1ccc(F)c(F)c1F,i,i,i,i,i,i
CCOC(=O)Cc1csc(NC(=S)NC(=O)c2ccccc2Br)n1,i,i,17,i,i,15
CCOc1ccc(NS(=O)(=O)c2ccc(C(=O)NCC(c3ccc(OC)cc3)N3CCCC3)cc2)cc1 (centres undefined),i,i,i,i,i,i
CC1=C(C(=O)OCCc2ccccc2)C(c2ccsc2)NC(=O)N1C (centres undefined),-5.6,i,i,i,i,i
Cc1ccc(S(=O)(=O)CC(O)COc2ccc(F)cc2Cl)c(C)c1 (centres undefined),-6.1,i,i,i,i,i
COc1cc(/C=C2/C(=N)N3C(=NC2=O)SN=C3S(C)(=O)=O)ccc1OC(=O)c1ccco1,i,i,i,i,i,i
CCc1ccc(C(O)(CNCc2ccccc2)c2ccccc2)cc1 (centres undefined),-8.9,i,i,i,i,i
Cc1ccc2sc(=O)[nH]c2c1,i,i,i,i,i,i
OC1(c2ccc3c(c2)OCO3)CCN(Cc2ccc(F)cc2)CC1,-4.5,i,i,i,i,i
CN(C)CCN(Cc1ccccc1)S(=O)(=O)c1ccc2c(c1)n(C)c(=O)c(=O)n2C,i,-7,i,i,i,i
COC(=O)C(=O)/C=C(\O)c1c(C)cc(C)cc1C,i,i,i,i,i,i
c1ccc(CCC2CCCCN2Cc2nc(-c3ccc4c(c3)OCO4)no2)nc1 (centres undefined),i,i,i,i,i,i
COc1cccc(N=Nc2ccc3cccnc3c2O)c1,i,i,9,i,i,i
Cc1c(Cc2ccccc2)sc(/N=C/c2c(O)ccc3ccccc23)c1C(N)=O,i,i,i,i,7,i
FC(F)c1nnc2c(Cl)cc(C(F)(F)F)cn12,i,i,i,i,i,6.4
Cc1ccc([N+](=O)[O-])cc1N/C=C1\CCc2ccccc2C1=O,i,i,i,i,i,i
SMILES,Kir21 inh,KCNK9 block,KCNQ1 pot,KCNK3 inh,KCNQ1 block,hERG protect
O=C(COC(=O)c1cc(-c2cccs2)nn1-c1ccccc1)Nc1cccc([N+](=O)[O-])c1,i,-6.8,i,i,i,i
CCN(CC)CCNC(=O)c1cc(-c2cccnc2)nc2ccc(S(=O)(=O)N3CCC(C)CC3)cc12,-5.7,i,i,i,i,i
CCN1CCN(CCCNC(=O)c2ccc(/C=C3/Sc4ccccc4N(Cc4ccccc4F)C3=O)cc2)CC1,i,-6.7,i,i,7,i
CC(=O)Nc1ccc(NC(=O)Nc2cccc(Cl)c2)cc1,i,i,i,i,i,i
COc1cccc(-n2c(=O)n(Cc3ccccc3)c(=O)c3[nH]cnc32)c1,i,i,i,i,i,i
CCCCCn1c(NC(=O)c2ccco2)c(S(=O)(=O)c2ccc(C)cc2)c2nc3ccccc3nc21,i,i,i,i,10,i
COc1cc2c(cc1OC)CN(C(=O)c1ccc(Cl)c(S(=O)(=O)N3CCCC3)c1)CC2,nt,nt,nt,-8.7,nt,nt
CCCCN(C(=O)CCn1c(=O)oc2ccccc21)c1ccccc1,-8.2,i,i,i,i,i
CC(NC(=O)c1ccccc1)c1nnc(SCC(=O)NC2CCCC2)n1C (centres undefined),i,i,i,i,i,i
O=C(c1ccco1)N1CCN(C(=O)c2ccc(COc3ccc4c(c3)CCC4)o2)CC1,i,-8,i,i,i,i
Cc1sc2nc(SCC(=O)N(C)Cc3ccccc3)n(-c3ccccc3)c(=O)c2c1C,i,i,i,-8.72,i,i
COC(=O)c1cc(=O)n(Cc2ccc3c(c2)OCO3)c(=Nc2ccc(F)cc2)s1,i,-8,i,i,6,i
CN(C(=O)COC(=O)c1ccc(Cl)s1)C1(C#N)CCCCC1,nt,nt,nt,i,nt,nt
COc1ccc(CCNC(=O)CSc2nn(-c3ccccc3)c(=S)s2)cc1OC,-6.6,i,i,i,i,i
COc1ccc(NC(=S)N(CCc2c(C)[nH]c3ccccc23)Cc2ccco2)cc1,i,i,i,i,i,i
CC(Sc1ccccc1)C(=O)NN=C1CCCCCCC1 (centres undefined),i,i,i,i,i,i
Fc1cc(F)cc(NC(=S)N2CCC(c3ccccc3)C2)c1 (centres undefined),i,i,i,i,i,i
Cc1ccsc1/C=N/Nc1ccc(F)cc1F,i,i,i,i,i,i
O=C1CC(c2ccco2)CC(O)=C1C=Nc1cc(Cl)ccc1Cl (centres undefined),i,i,i,i,i,i
N#C/C(=C\c1ccc([N+](=O)[O-])o1)c1nc2ccccc2[nH]1,i,i,i,nt,6,i
Cc1ccc2nc(NC(=O)CCn3c(=O)sc4ccccc43)sc2c1,i,i,i,i,i,i
O=C(CSc1ccccc1)N1CCc2ccccc21,i,i,i,i,i,i
COc1ccc(Cl)cc1NC(=O)NC(C)C,i,i,i,i,i,i
CC(C)(C)c1ccc(NC(=O)C2=CN3CCS(=O)(=O)N=C3C=C2)cc1,nt,nt,nt,i,nt,nt
COc1cc(OC)cc(OC(=O)C2CCN(S(=O)(=O)c3ccc(OC)c(OC)c3)CC2)c1,i,i,i,i,i,i
SMILES,Kir21 inh,KCNK9 block,KCNQ1 pot,KCNK3 inh,KCNQ1 block,hERG protect
COc1cccc(NC(=O)CNS(=O)(=O)c2ccc(Cl)cc2)c1,-4.24,i,i,i,i,i
COc1ccc(/C=C/C(=O)NC(=S)NNC(=O)c2cccs2)cc1,i,i,i,i,i,16
CC(C(=O)Nc1ccccc1)N(C)Cc1cccs1 (centres undefined),i,i,i,i,i,i
O=C(Cc1cccc2ccccc12)Nc1ccc(Br)cc1C(=O)O,i,i,i,i,10,i
COc1ccc(C2=NN(C(=O)CSc3nccn3C)C(c3ccco3)C2)cc1 (centres undefined),nt,nt,nt,i,nt,nt
COC(=O)CCN(C(=O)c1ccc([N+](=O)[O-])cc1)c1ccccn1,i,i,i,i,11,i
